Experimental data as given in PMC8851455 (ACS Omega, 2022).
pEC50: −log10 of the molar value.

Key:
[1] = test system: chicken embryo; assay: Chicken embryonic assay; type: in vivo; settings: for malformation rate / mortality rate / number of dead chicken embryo / number of malformation chicken embryo / weights: embryo / weights: heart / weights: liver: egg injection, day 18
[2] = test system: S. typhimurium TA100; assay: Ames test, strain TA100; type: cell-based, Salmonella typhimurium
[3] = test system: MCF-7 cells; assay: MCF-7 cell proliferation assay; type: cell-based, human
In short: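 MCF-7 cells exposed to test compound or E2 at six concentrations from 10–12 to 10–7 M in EA-free medium. Proliferation read as MTT product absorbance at 570 nm. Three independent trials, each in triplicate. % RME2 = 100 × (OD test − OD VC)/(max OD E2 − OD VC). EC50 from curve fitting. EEF = EC50 of E2/EC50 of sample. One-way ANOVA with Dunnett's test versus E2 at each concentration.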

[4] = test system: S. typhimurium TA98; assay: Ames test, strain TA98; type: cell-based, Salmonella typhimurium
[5] = test system: Swiss mice; settings: 100 and 200 mg/kg; cited from earlier work
[6] = test system: chicken fetal liver; assay: TBARs level; type: in vivo
[7] = test system: zebrafish embryos; settings: at 1–50 μM; cited from earlier work
[8] = test system: S. typhimurium tester strains (TA98, TA100, and TA102); assay: Ames test, overall over three strains; type: cell-based, Salmonella typhimurium; settings: 5 × 10^–5 to 50 pmol/plate, with or without S9
[9] = test system: ERβ; settings: cited from earlier work
[10] = higher dose (0.5 mM: 450–500 μg/kg; E2 0.1 mM: 91 μg/kg)
[11] = lower dose (0.05 mM: 45–50 μg/kg; E2 0.01 mM: 9.1 μg/kg)
[12] = TA100 +S9, 5 × 10^–2 pmol/plate
[13] = TA100 +S9, 5 × 10^–3 pmol/plate
[14] = TA100 +S9, 5 × 10^–4 pmol/plate
[15] = TA100 +S9, 5 × 10^–5 pmol/plate
[16] = TA100 -S9, 5 × 10^–2 pmol/plate
[17] = TA100 -S9, 5 × 10^–3 pmol/plate
[18] = TA100 -S9, 5 × 10^–4 pmol/plate
[19] = TA100 -S9, 5 × 10^–5 pmol/plate

SMILES: O=c1cc(-c2ccc(O)cc2)oc2cc(O)cc(O)c12 [apigenin]
- malformation rate [1, 10]: 0.0%
- mortality rate [1, 10]: 10.0%
- number of dead chicken embryo [1, 10]: 1
- number of malformation chicken embryo [1, 10]: 0
- weights: embryo [1, 10]: 21.49 ± 1.44 g
- weights: heart [1, 10]: 0.17 ± 0.02 g
- weights: liver [1, 10]: 0.41 ± 0.02 g
- fetal liver weight, lower compared with the VC ([1]; higher-dose treatment): ~20%
- malformation rate [1, 11]: 11.11%
- mortality rate [1, 11]: 10.0%
- number of dead chicken embryo [1, 11]: 1
- number of malformation chicken embryo [1, 11]: 1
- weights: embryo [1, 11]: 24.29 ± 0.03 g
- weights: heart [1, 11]: 0.18 ± 0.02 g
- weights: liver [1, 11]: 0.44 ± 0.02 g
- MI ([2]; TA100 +S9, 0.5 pmol/plate): 1.4
- number of revertants/plate (M ± SD) ([2]; TA100 +S9, 0.5 pmol/plate): 415 ± 4 revertants/plate
- MI ([2]; TA100 +S9, 5 pmol/plate): 1.3
- number of revertants/plate (M ± SD) ([2]; TA100 +S9, 5 pmol/plate): 390 ± 4 revertants/plate
- MI ([2]; TA100 +S9, 50 pmol/plate): 1.3
- number of revertants/plate (M ± SD) ([2]; TA100 +S9, 50 pmol/plate): 400 ± 2 revertants/plate
- MI [2, 12]: 1.2
- number of revertants/plate (M ± SD) [2, 12]: 377 ± 15 revertants/plate
- MI [2, 13]: 1.1
- number of revertants/plate (M ± SD) [2, 13]: 349 ± 10 revertants/plate
- MI [2, 14]: 1.1
- number of revertants/plate (M ± SD) [2, 14]: 342 ± 14 revertants/plate
- MI [2, 15]: 1.2
- number of revertants/plate (M ± SD) [2, 15]: 358 ± 6 revertants/plate
- MI ([2]; TA100 -S9, 0.5 pmol/plate): 1.0
- number of revertants/plate (M ± SD) ([2]; TA100 -S9, 0.5 pmol/plate): 94 ± 4 revertants/plate
- MI ([2]; TA100 -S9, 5 pmol/plate): 1.0
- number of revertants/plate (M ± SD) ([2]; TA100 -S9, 5 pmol/plate): 96 ± 4 revertants/plate
- MI ([2]; TA100 -S9, 50 pmol/plate): 1.0
- number of revertants/plate (M ± SD) ([2]; TA100 -S9, 50 pmol/plate): 96 ± 8 revertants/plate
- MI [2, 16]: 0.9
- number of revertants/plate (M ± SD) [2, 16]: 85 ± 6 revertants/plate
- MI [2, 17]: 0.8
- number of revertants/plate (M ± SD) [2, 17]: 75 ± 13 revertants/plate
- MI [2, 18]: 0.9
- number of revertants/plate (M ± SD) [2, 18]: 83 ± 6 revertants/plate
- MI [2, 19]: 0.9
- number of revertants/plate (M ± SD) [2, 19]: 87 ± 6 revertants/plate
- EEF (estradiol equivalent factor) ([3]; EC50 of E2 divided by that of the test compound): 0.16
- pEC50 ([3]; Homo sapiens, MCF7): 10.21
- max % RME2 ([3]; highest % RME2 (relative maximum % E2) in test range 10^–12–10^–7 M): 27%
- MI ([4]; TA98 +S9, 0.5 pmol/plate): 1.1
- number of revertants/plate (M ± SD) ([4]; TA98 +S9, 0.5 pmol/plate): 85 ± 6 revertants/plate
- MI ([4]; TA98 +S9, 5 pmol/plate): 1.1
- number of revertants/plate (M ± SD) ([4]; TA98 +S9, 5 pmol/plate): 80 ± 10 revertants/plate
- MI ([4]; TA98 +S9, 50 pmol/plate): 1.0
- number of revertants/plate (M ± SD) ([4]; TA98 +S9, 50 pmol/plate): 75 ± 20 revertants/plate
- MI ([4]; TA98 +S9, 5 × 10^–2 pmol/plate): 1.2
- number of revertants/plate (M ± SD) ([4]; TA98 +S9, 5 × 10^–2 pmol/plate): 87 ± 6 revertants/plate
- MI ([4]; TA98 +S9, 5 × 10^–3 pmol/plate): 1.1
- number of revertants/plate (M ± SD) ([4]; TA98 +S9, 5 × 10^–3 pmol/plate): 80 ± 18 revertants/plate
- MI ([4]; TA98 +S9, 5 × 10^–4 pmol/plate): 1.1
- number of revertants/plate (M ± SD) ([4]; TA98 +S9, 5 × 10^–4 pmol/plate): 83 ± 9 revertants/plate
- MI ([4]; TA98 +S9, 5 × 10^–5 pmol/plate): 0.9
- number of revertants/plate (M ± SD) ([4]; TA98 +S9, 5 × 10^–5 pmol/plate): 68 ± 2 revertants/plate
- MI ([4]; TA98 -S9, 0.5 pmol/plate): 0.9
- number of revertants/plate (M ± SD) ([4]; TA98 -S9, 0.5 pmol/plate): 9 ± 1 revertants/plate
- MI ([4]; TA98 -S9, 5 pmol/plate): 1.3
- number of revertants/plate (M ± SD) ([4]; TA98 -S9, 5 pmol/plate): 13 ± 1 revertants/plate
- MI ([4]; TA98 -S9, 50 pmol/plate): 1.1
- number of revertants/plate (M ± SD) ([4]; TA98 -S9, 50 pmol/plate): 11 ± 4 revertants/plate
- MI ([4]; TA98 -S9, 5 × 10^–2 pmol/plate): 1.0
- number of revertants/plate (M ± SD) ([4]; TA98 -S9, 5 × 10^–2 pmol/plate): 10 ± 4 revertants/plate
- MI ([4]; TA98 -S9, 5 × 10^–3 pmol/plate): 1.0
- number of revertants/plate (M ± SD) ([4]; TA98 -S9, 5 × 10^–3 pmol/plate): 10 ± 3 revertants/plate
- MI ([4]; TA98 -S9, 5 × 10^–4 pmol/plate): 0.7
- number of revertants/plate (M ± SD) ([4]; TA98 -S9, 5 × 10^–4 pmol/plate): 7 ± 3 revertants/plate
- MI ([4]; TA98 -S9, 5 × 10^–5 pmol/plate): 1.0
- number of revertants/plate (M ± SD) ([4]; TA98 -S9, 5 × 10^–5 pmol/plate): 10 ± 3 revertants/plate
- hepatotoxicity [5]: led to hepatotoxicity
- TBARs value ([6]; higher dose (0.5 mM: 450–500 μg/kg)): 112.31 nmol/g
- TBARs value ([6]; lower dose (0.05 mM: 45–50 μg/kg)): 103.73 nmol/g
- developmental toxicity in zebrafish model [7]: showing developmental toxicity
- Ames test outcome (signs of mutagenicity) [8]: signs of mutagenicity
- binding affinity for ERβ [9]: 6%
